Data as given in ChEMBL document CHEMBL1817651, “Neuroprotective effects of linarin through activation of the PI3K/Akt pathway in amyloid-β-induced neuronal cell death” (2011).
Activity calls are given as the source filed them. The calls are words filed in the database; no cut-off is given here.

How the values were obtained:
PC-12 [1] = assay: Cytoprotective activity in amyloid beta-induced apoptosis in rat PC12 cells at 10 uM administered 1 hr prior to amyloid beta challenge measured after 24 hrs by using Annexin V/PI staining based flow cytometric analysis; assay type: functional
In short: (§1)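 Cells were stained with Annexin V-FITC/PI for 15 min in the dark at room temperature and analysed by flow cytometry. Annexin+/PI− cells were scored early apoptotic and double-positive cells late apoptotic. Mean ± SD of triplicate independent experiments.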

PC-12 [2] = assay: Neuroprotective activity in amyloid beta-induced cytotoxicity in rat PC12 cells assessed as cell viability pretreated 1 hrs prior to amyloid beta challenge measured after 24 hrs by MTT assay; assay type: functional, cell-based
In short: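 PC12 cells at 0.5 × 10^4 per well, serum-starved 12 h, then pretreated 1 h with 0.1, 1.0 or 10 µM. Viability was read by MTT (5 mg/ml, 4 h, 37 °C), with formazan dissolved in DMSO and A570 measured. Mean ± SD of triplicate experiments.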

[3] = biological target: T1, Acetylcholinesterase (Rattus norvegicus) (UniProt P37136); assay: Inhibition of AChE activity in amyloid beta25-35-induced rat PC12 cells at 0.1 to 10 uM, 1 hrs prior to induction after 24 hrs by Ellman assay; assay type: cell-based; details: PC-12
T1 sequence (whole entry): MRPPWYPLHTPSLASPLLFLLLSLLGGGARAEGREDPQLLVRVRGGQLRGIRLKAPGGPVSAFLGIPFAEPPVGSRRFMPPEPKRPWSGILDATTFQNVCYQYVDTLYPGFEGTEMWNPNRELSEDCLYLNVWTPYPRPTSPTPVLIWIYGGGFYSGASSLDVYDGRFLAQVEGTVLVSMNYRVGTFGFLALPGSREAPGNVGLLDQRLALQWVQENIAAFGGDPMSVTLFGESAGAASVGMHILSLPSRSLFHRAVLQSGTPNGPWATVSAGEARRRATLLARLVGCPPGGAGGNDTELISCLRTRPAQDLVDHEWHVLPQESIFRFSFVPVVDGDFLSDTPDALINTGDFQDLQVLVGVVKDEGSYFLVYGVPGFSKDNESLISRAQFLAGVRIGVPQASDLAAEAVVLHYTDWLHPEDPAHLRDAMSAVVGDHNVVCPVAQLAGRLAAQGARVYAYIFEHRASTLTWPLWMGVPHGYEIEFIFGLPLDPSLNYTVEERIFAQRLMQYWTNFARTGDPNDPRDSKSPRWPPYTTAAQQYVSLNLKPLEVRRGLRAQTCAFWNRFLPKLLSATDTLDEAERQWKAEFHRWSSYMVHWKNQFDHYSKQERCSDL
In short: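 Rat PC12 cells in DMEM/10% FBS, serum-starved 12 h, were pretreated 1 h, then exposed 24 h to 30 µM Aβ25-35 (1 mM in water, pre-aggregated 72 h at 37 °C). Lysates were made in high ionic strength buffer (1 M NaCl, Triton X-100, EDTA) and spun 12,000 rpm 20 min at 4 °C. AChE activity in the supernatant was read by Ellman method; three independent experiments.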

PC-12 [4] = assay: Cytoprotective activity in amyloid beta-induced apoptosis in rat PC12 cells at 0.1 uM administered 1 hr prior to amyloid beta challenge measured after 24 hrs by using Annexin V/PI staining based flow cytometric analysis; assay type: functional; in short: as §1
PC-12 [5] = assay: Cytoprotective activity in amyloid beta-induced apoptosis in rat PC12 cells at 1 uM administered 1 hr prior to amyloid beta challenge measured after 24 hrs by using Annexin V/PI staining based flow cytometric analysis; assay type: functional; in short: as §1
PC-12 [6] = assay: Cytoprotective activity in amyloid beta-induced apoptosis in rat PC12 cells administered 1 hr prior to amyloid beta challenge measured after 24 hrs by using Annexin V/PI staining based flow cytometric analysis; assay type: functional, cell-based; in short: as §1
PC-12 [7] = assay: Inhibition of amyloid beta-induced mitochondrial dysfunction in rat PC12 cells at 0.1 to 10 uM administered 1 hr prior to amyloid beta challenge measured after 24 hrs using JC1 fluorescent dye based flow cytometeric analysis; assay type: functional, cell-based
In short: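 Cells were loaded with JC-1 for 20 min at 37 °C, pelleted at 600g, resuspended in PBS and analysed by flow cytometry on FL1 (525 nm) and FL2 (575 nm). Membrane potential was expressed as the green/red fluorescence ratio. Mean ± SD, triplicate.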

PC-12 [8] = assay: Inhibition of amyloid beta-induced apoptosis in rat PC12 cells assessed as decrease in caspase-3 dependent cleavage of Ac-DEVD-pNA administered 1 hr prior to amyloid beta challenge measured after 24 hrs by spectrophotometric analysis; assay type: functional, cell-based
In short: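 Released pNA was read at 405 nm. Activity was normalised to protein and expressed as fold over control cells. Mean ± SD of triplicate experiments.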

PC-12 [9] = assay: Neuroprotective effect against amyloid beta-induced apoptosis in rat PC12 cells assessed as upregulation of PI3K-mediated Akt phosphorylation administered 1 hr prior to amyloid beta challenge measured after 24 hrs by Western blotting; assay type: functional, cell-based
In short: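 Lysate protein (20 or 30 µg) was run on 12% SDS-PAGE and blotted to nitrocellulose. Blots were probed for p-Akt Ser473 and total Akt (1:1000), with β-actin or GAPDH as loading control, and detected by ECL. Densitometry, mean ± SD, triplicate.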

[10] = biological target: RAC-alpha serine/threonine-protein kinase (Rattus norvegicus) (UniProt P47196); assay: Induction of PIK3-mediated Akt phosphorylation in amyloid beta-induced rat PC12 cells at 10 uM, treated 1 hrs prior to amyloid beta challenge measured after 24 hrs by Western blotting in presence of PI3K inhibitor LY294002 before compound addition; assay type: cell-based; details: PC-12
Sequence of RAC-alpha serine/threonine-protein kinase (Rattus norvegicus) (P47196 whole entry): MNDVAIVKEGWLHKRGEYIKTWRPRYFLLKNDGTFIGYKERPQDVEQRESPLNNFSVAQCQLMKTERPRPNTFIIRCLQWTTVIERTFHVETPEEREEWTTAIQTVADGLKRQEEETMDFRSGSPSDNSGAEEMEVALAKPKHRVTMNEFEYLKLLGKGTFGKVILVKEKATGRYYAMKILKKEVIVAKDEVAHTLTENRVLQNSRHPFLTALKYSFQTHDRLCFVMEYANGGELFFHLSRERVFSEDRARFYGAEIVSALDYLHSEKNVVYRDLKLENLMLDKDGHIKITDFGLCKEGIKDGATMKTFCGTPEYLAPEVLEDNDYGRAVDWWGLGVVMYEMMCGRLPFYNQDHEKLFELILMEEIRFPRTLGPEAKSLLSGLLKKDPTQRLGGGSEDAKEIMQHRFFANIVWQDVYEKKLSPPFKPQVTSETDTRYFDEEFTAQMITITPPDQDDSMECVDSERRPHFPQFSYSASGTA
In short: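 Lysates (20 or 30 µg) were run on 12% SDS-PAGE and immunoblotted for p-Akt and total Akt (1:1000) with ECL detection. Densitometry, mean ± SD of triplicate experiments.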

[11] = biological target: Glycogen synthase kinase-3 beta (Rattus norvegicus) (UniProt P18266); assay: Increase in GSK3 beta phosphorylation at Ser9 in amyloid beta-induced rat PC12 cells at 0.1 to 10 uM administered 1 hrs prior to amyloid beta challenge measured after 24 hrs by Western blotting; assay type: cell-based; details: PC-12
Sequence of Glycogen synthase kinase-3 beta (Rattus norvegicus) (P18266 whole entry, looked up): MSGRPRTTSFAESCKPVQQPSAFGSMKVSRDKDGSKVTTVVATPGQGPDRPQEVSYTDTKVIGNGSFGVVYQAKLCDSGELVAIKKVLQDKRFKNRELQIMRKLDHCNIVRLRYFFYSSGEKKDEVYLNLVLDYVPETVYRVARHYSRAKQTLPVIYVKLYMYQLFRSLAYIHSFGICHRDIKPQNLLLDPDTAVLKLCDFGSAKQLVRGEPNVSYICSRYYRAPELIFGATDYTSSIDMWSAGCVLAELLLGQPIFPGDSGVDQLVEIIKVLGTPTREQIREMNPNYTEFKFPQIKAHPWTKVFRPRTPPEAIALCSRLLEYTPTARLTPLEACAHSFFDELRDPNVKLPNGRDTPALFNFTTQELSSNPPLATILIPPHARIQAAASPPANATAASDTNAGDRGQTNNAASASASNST
In short: (§2)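 Lysates (20 or 30 µg) were run on 12% SDS-PAGE and immunoblotted for pSer9 GSK-3β and total GSK-3β (1:1000), with β-actin or GAPDH as loading control. Blots shown represent three independent experiments.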

[12] = biological target: Glycogen synthase kinase-3 beta (Rattus norvegicus) (UniProt P18266); assay: Increase in GSK3 beta phosphorylation at Ser9 in amyloid beta-induced rat PC12 cells at 0.1 to 10 uM administered 1 hrs prior to amyloid beta challenge measured after 24 hrs by Western blotting pretreated with PI3K inhibitor LY294002 before compound addition; assay type: cell-based; details: PC-12; in short: as §2
PC-12 [13] = assay: Neuroprotective activity in amyloid beta-induced rat PC12 cells assessed as increase of Bcl-2 expression at 0.1 to 10 uM administered 1 hrs prior to amyloid beta challenge measured after 24 hrs by Western blotting; assay type: functional, cell-based
In short: (§3)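 Lysates (20 or 30 µg) were separated on 12% gels, blotted and probed with anti-Bcl-2 (1:200), with β-actin or GAPDH as loading control. Detection was by ECL.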

PC-12 [14] = assay: Neuroprotective effect against amyloid beta-induced rat PC12 cells assessed as increase of Bcl-2 expression at 0.1 to 10 uM administered 1 hrs prior to amyloid beta challenge measured after 24 hrs by Western blotting pretreated with PI3K inhibitor LY294002 before compound addition; assay type: functional, cell-based; in short: as §3

## COc1ccc(-c2cc(=O)c3c(O)cc(O[C@@H]4O[C@H](CO[C@@H]5O[C@@H](C)[C@H](O)[C@@H](O)[C@H]5O)[C@@H](O)[C@H](O)[C@H]4O)cc3o2)cc1 [ACACIIN]
PC-12 [1]
  Activity: 7.32%
PC-12 [2]
  Activity: Dose-dependent effect
[3]
  inhibition: Active
PC-12 [4]
  Activity: 20.52%
PC-12 [5]
  Activity: 11.57%
PC-12 [6]
  Activity: Dose-dependent effect
PC-12 [7]
  inhibition: Active
PC-12 [8]
  inhibition: Dose-dependent effect
PC-12 [9]
  Activity: Active
[10]
  Activity: inactive
[11]
  Activity: Active
[12]
  Activity: inactive
PC-12 [13]
  Activity: Active
PC-12 [14]
  Activity: inactive
